The target of one experiment is T1, Endothelin-1 receptor (Rattus norvegicus, UniProt P26684).
T1 sequence (P26684 whole entry): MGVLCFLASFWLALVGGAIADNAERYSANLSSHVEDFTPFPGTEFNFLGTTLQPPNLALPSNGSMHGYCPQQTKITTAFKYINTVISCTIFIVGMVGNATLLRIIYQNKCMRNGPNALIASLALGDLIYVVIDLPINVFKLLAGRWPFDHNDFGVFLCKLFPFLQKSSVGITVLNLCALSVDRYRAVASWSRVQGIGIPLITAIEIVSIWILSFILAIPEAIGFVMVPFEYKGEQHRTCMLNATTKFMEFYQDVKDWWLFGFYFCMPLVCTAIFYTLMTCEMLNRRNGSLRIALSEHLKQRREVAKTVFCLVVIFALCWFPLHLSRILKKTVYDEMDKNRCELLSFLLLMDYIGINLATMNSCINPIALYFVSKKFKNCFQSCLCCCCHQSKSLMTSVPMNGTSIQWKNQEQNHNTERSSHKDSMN
In words: In vitro inhibition of [125I]ET1 binding to rat A10 cell Endothelin A receptor. Type of experiment: cell-based. In a few lines: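 Rat A10 cells were harvested, washed in 50 mM Hepes pH 7.3 with 1 mM CaCl2 and 5 mM MgCl2, and frozen. Nonspecific binding was defined with 500 nM ET-1. IC50 came from curve fitting; mean of n ± SEM.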

In experiment [1] the target is T2, Endothelin receptor type B (Rattus norvegicus, UniProt P21451).
T2 sequence (P21451 whole entry): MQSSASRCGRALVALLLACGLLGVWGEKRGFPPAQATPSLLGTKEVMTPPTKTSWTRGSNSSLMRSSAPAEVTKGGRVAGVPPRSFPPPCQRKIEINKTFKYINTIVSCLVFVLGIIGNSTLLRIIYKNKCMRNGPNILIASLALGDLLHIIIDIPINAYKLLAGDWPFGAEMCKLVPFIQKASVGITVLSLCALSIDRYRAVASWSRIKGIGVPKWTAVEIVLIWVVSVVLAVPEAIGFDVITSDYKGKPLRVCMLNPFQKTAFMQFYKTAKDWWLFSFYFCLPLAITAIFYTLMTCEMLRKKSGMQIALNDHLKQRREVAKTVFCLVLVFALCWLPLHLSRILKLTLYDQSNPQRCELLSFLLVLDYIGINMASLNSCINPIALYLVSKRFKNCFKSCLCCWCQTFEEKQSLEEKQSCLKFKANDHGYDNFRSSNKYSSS
In words: In vitro inhibition of [125I]ET1 binding to rat cerebellum Endothelin B receptor. Type of experiment: tissue-based. In a few lines:
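Rat cerebellum was homogenized in Tris/sucrose/EDTA buffer with protease inhibitors; the 40000g membrane pellet was used. Nonspecific binding was defined with 500 nM ET-1. IC50 by curve fitting; single experiment.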

For experiment [2], the species on record is Rattus norvegicus. In words: Antagonism of ET-1 mediated contraction of isolated de-endothelialized rat aortic rings. Type of experiment: functional, Aorta.
For experiment [3], the system named is Rattus norvegicus. Description: Effect of compound on ET-1 induced changes in diastolic blood pressure in the pithed rat pretreated with BQ 788 (3 mg/kg) at 2.5 uM/kg (iv) dose; NS = Not significant. Type of experiment: functional, organism-based. The note with it: Artery. In a few lines:
(§1)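 Male Sprague-Dawley rats (250–350 g), isoflurane-anesthetized, pithed and artificially respired. Dosing via the jugular vein; blood pressure via carotid artery transducer. BQ 788 (3 mg/kg) and test compound given iv 10 min before a bolus ET-1 dose–pressor curve (0.01–10 nmol/kg). Fold rightward shift from vehicle measured at the ET-1 dose giving a 40 mmHg diastolic change. Mean of 4–6 rats.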

Experiment [4] relates to Rattus norvegicus. In words: Effect of compound on ET-1 induced changes in diastolic blood pressure in the pithed rat pretreated with BQ 788 (3 mg/kg) at 25 uM/kg (iv) dose. Type of experiment: functional, Artery. The method, boiled down: as §1
The subject of experiment [5] is Rattus norvegicus. Description: Effect of compound on ET-1 induced changes in diastolic blood pressure in the pithed rat pretreated with BQ 788 (3 mg/kg) at 7.5 uM/kg (iv) dose. Type of experiment: functional, Artery. In a few lines:
as §1

For experiment [6], the system named is Rattus norvegicus. In words: Effect of compound on ET-1 induced changes in diastolic blood pressure in the pithed rat pretreated with BQ 788 (3 mg/kg) at 75 uM/kg (iv) dose. Type of experiment: functional, Artery. In a few lines: as §1

SMILES strings stand for the structures. The source made the active and inactive calls. The rule behind the calls is not given here. Where a SMILES comes first, the peptide text is derived from it. [ ]: non-standard residue; d: D form. Bounds are passed on as bounds.

As to `O=C(O)c1cc(-c2ccc(OCc3ccccc3)cc2OCc2ccccc2)n[nH]1`, the IC50 on Endothelin-1 receptor is 1000 nM; in experiment [1], more than 30000 nM.
In the case of `Cc1ccccc1[C@@H](CCC(=O)O)Oc1cc(OCc2ccncc2)ccc1C#N`, the IC50 on Endothelin-1 receptor came out at 20 nM; in experiment [1], 10000 nM. In addition, the negative logarithm of the KB (pKB) in the experiment listed under Rattus norvegicus [2] came out at 7.1.
As for `Cc1ccccc1C(CCC(=O)O)Oc1cc(OCc2ccsc2)ccc1C(=O)O` (stereo not drawn), the figures for the IC50 (at Endothelin-1 receptor; in experiment [1]) were 207 nM and more than 10000 nM, respectively.
The matching figures for `Cc1ccccc1C(CCC(=O)O)Oc1cccc(OCc2ccsc2)c1` (stereo not drawn): 871 nM and more than 30000 nM.
Regarding `Cc1ccccc1C(CCC(=O)O)Oc1cc(OCc2ccsc2)ccc1-c1cc(C(=O)O)[nH]n1` (stereo not drawn), the IC50 on Endothelin-1 receptor came out at 7 nM; in experiment [1] it was 3000 nM. For the same compound, the pKB in the experiment filed under Rattus norvegicus [2] worked out at 7.3.
As to `Cc1ccccc1[C@@H](CCC(=O)O)Oc1cc(OCc2cnsc2)ccc1C#N`, the results for the half-maximal inhibitory concentration (IC50) (at Endothelin-1 receptor; in experiment [1]) were 7 nM and 10000 nM, respectively. In the experiment filed under Rattus norvegicus [2], this compound gave a negative logarithm of the KB (pKB) of 7.3.
Consider `Cc1ccccc1C(CCC(=O)O)Oc1cc(OCc2ccsc2)ccc1C(N)=O` (stereo not drawn), for which the concentration for half-maximal inhibition (IC50) on Endothelin-1 receptor came out at 29 nM; in experiment [1] it was 10000 nM.
In experiment [1], `Cc1ccccc1[C@@H](CCC(=O)O)Oc1cc(OCc2ccsc2)ccc1C#N` gave a half-maximal inhibitory concentration (IC50) of more than 10000 nM. This compound also registered a pKB in the experiment listed under Rattus norvegicus [2] of 7.4.
`Cc1ccccc1C(CCC(=O)O)C(=O)c1cccc(OCc2ccsc2)c1` (stereo not drawn): the IC50 on Endothelin-1 receptor was 110 nM; in experiment [1], more than 30000 nM. In the experiment listed under Rattus norvegicus [2], this compound displayed a negative-log KB (pKB) of 5.7.
For `Cc1ccccc1[C@@H](CCC(=O)O)Oc1cc(OCc2ccc3c(c2)OCO3)ccc1C#N`, the half-inhibitory concentration (IC50) at Endothelin-1 receptor was 69 nM; in experiment [1] it was 10000 nM.
In turn, `Cc1ccccc1C(CCC(=O)O)Oc1cc(OCc2ccsc2)ccc1C#N` (stereo not drawn) came in with an IC50 in experiment [1] of 5000 nM.
For `Cc1ccccc1[C@@H](CCC(=O)O)Oc1cc(OCc2cccnc2)ccc1C#N`, the half-maximal inhibitory concentration (IC50) came to 5 nM on Endothelin-1 receptor and 10000 nM in experiment [1]. Also, the Shift result in the experiment on Rattus norvegicus [3] was “inactive”. The Shift in the experiment with Rattus norvegicus [4] is reported as 10.48; in the experiment on Rattus norvegicus [5], 2.27; in the experiment on Rattus norvegicus [6], 36.58.
On to `CC(C)C[C@@H]1NC(=O)[C@@H](C(C)C)NC(=O)[C@@H]2CCCN2C(=O)[C@@H](CC(=O)O)NC(=O)[C@@H](Cc2c[nH]c3ccccc23)NC1=O` [BQ-123] (cyclo(L[dW][dD]P[dV])), for which the half-maximal inhibitory concentration (IC50) on Endothelin-1 receptor was found to be 14 nM.
Regarding `Cc1ccccc1C(CCC(=O)O)Oc1cc(OCc2ccsc2)ccc1-c1ncc[nH]1` (stereo not drawn), the IC50 at Endothelin-1 receptor is 163 nM; in experiment [1], more than 10000 nM.
The matching figures for `Cc1ccccc1C(CCC(=O)O)Oc1cc(OCc2ccsc2)ccc1-c1ncco1` (stereo not drawn): 20 nM and 10000 nM.
`Cc1ccccc1[C@H](CCC(=O)O)Oc1cc(OCc2ccsc2)ccc1C#N` yielded an IC50 in experiment [1] of 10000 nM.
Turning to `CC(=O)c1ccc(OCc2ccsc2)cc1OC(CCC(=O)O)c1ccccc1C` (stereo not drawn), the results for the half-maximal inhibitory concentration (IC50) (on Endothelin-1 receptor; in experiment [1]) were 26 nM and 10000 nM, respectively.
As for `Cc1ccccc1C(CCC(=O)O)Oc1cc(OCc2ccsc2)ccc1-c1cc[nH]n1` (stereo not drawn), the IC50 at Endothelin-1 receptor stood at 20 nM; in experiment [1], 10000 nM.
On the same counts, the results for `Cc1ccccc1C(CCC(=O)O)Oc1cc(OCc2ccsc2)ccc1-c1ccccn1` (stereo not drawn) are 40 nM and 10000 nM.

As a reminder, the IC50 is the concentration that gives 50% inhibition. For orientation: pKB means the negative decadic logarithm of the KB, by convention in mol/L. A low value points to a high KB.

Values taken from ChEMBL document CHEMBL1131032, “Selective endothelin A receptor antagonists. 3. Discovery and structure-activity relationships of a series of 4-phenoxybutanoic acid derivatives” (J Med Chem, 1998).
